In ChEMBL document CHEMBL3244034, “Semisynthetic cephalosporins. Synthesis and structure-activity relationships of 7-(1-pyrryl)- and 7-(1-indolyl)acetamidocephalosporin derivatives” (1978):
≈ marks a conversion by molar mass, not a printed value. Calls of active or inactive are those of the source. The calls are words filed in the database; no cut-off is given here.

Key:
[1] = system: Staphylococcus aureus; assay: Antibacterial activity against benzylpenicillin-resistant Staphylococcus aureus after 17 hrs by serial two fold dilution method; format: functional
Method in brief: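 Agar dilution MIC. Compound was serially diluted twofold in Mueller-Hinton agar. The surface was inoculated with a diluted 18-24-h broth culture […]. Plates were incubated 17 h at 37 °C. MIC was taken as the lowest concentration giving complete or virtually complete inhibition of visible growth.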

[2] = system: Staphylococcus aureus; assay: Antibacterial activity against Staphylococcus aureus after 17 hrs by serial two fold dilution method; format: functional
Method in brief: (§1)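 Agar dilution MIC: compound serially diluted twofold in Mueller-Hinton agar. Plate surfaces were inoculated with a suitably diluted 18-24-h broth culture and incubated 17 h at 37 °C. MIC was read as the lowest concentration giving complete or virtually complete inhibition of visible growth.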

[3] = system: Staphylococcus epidermidis; assay: Antibacterial activity against Staphylococcus epidermidis after 17 hrs by serial two fold dilution method; format: functional; method in brief: as §1
[4] = system: Enterococcus faecalis; assay: Antibacterial activity against Staphylococcus faecalis after 17 hrs by serial two fold dilution method; format: functional; method in brief: as §1
[5] = system: Streptococcus pneumoniae; assay: Antibacterial activity against Streptococcus pneumoniae after 17 hrs by serial two fold dilution method; format: functional; method in brief: as §1
[6] = system: Streptococcus pyogenes; assay: Antibacterial activity against Streptococcus pyogenes after 17 hrs by serial two fold dilution method; format: functional; method in brief: as §1
[7] = system: Klebsiella aerogenes; assay: Antibacterial activity against Enterobacter aerogenes after 17 hrs by serial two fold dilution method; format: functional
[8] = system: Enterobacter cloacae; assay: Antibacterial activity against Enterobacter cloacae after 17 hrs by serial two fold dilution method; format: functional
[9] = system: Escherichia coli; assay: Antibacterial activity against Escherichia coli after 17 hrs by serial two fold dilution method; format: functional; method in brief: as §1
[10] = system: Klebsiella pneumoniae; assay: Antibacterial activity against Klebsiella pneumoniae after 17 hrs by serial two fold dilution method; format: functional; method in brief: as §1
[11] = system: Proteus mirabilis; assay: Antibacterial activity against Proteus mirabilis after 17 hrs by serial two fold dilution method; format: functional; method in brief: as §1
[12] = system: Proteus vulgaris; assay: Antibacterial activity against Proteus vulgaris after 17 hrs by serial two fold dilution method; format: functional; method in brief: as §1
[13] = system: Providencia stuartii; assay: Antibacterial activity against Providencia stuartii after 17 hrs by serial two fold dilution method; format: functional; method in brief: as §1
[14] = system: Pseudomonas aeruginosa; assay: Antibacterial activity against Pseudomonas aeruginosa after 17 hrs by serial two fold dilution method; format: functional; method in brief: as §1
[15] = system: Salmonella; assay: Antibacterial activity against Salmonella schottmuelleri after 17 hrs by serial two fold dilution method; format: functional; method in brief: as §1
[16] = system: Staphylococcus aureus; assay: Antibacterial activity against benzylpenicillin-resistant Staphylococcus aureus infected in sc dosed CD1 mouse assessed as host survival administered 1 and 4 hrs after infection measured on day 4; format: functional
Method in brief: (§2)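 Male albino CD-1 mice, 20 (± 1) g, infected intraperitoneally with a bacterial suspension giving uniformly lethal infection. Groups of ten mice were treated subcutaneously with antibiotic at 1 and 4 h post-infection. Survival over 4 days was recorded.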

[17] = system: Streptococcus pyogenes; assay: Antibacterial activity against Streptococcus pyogenes infected in sc dosed CD1 mouse assessed as host survival administered 1 and 4 hrs after infection measured on day 4; format: functional; method in brief: as §2
[18] = system: Escherichia coli; assay: Antibacterial activity against Escherichia coli infected in sc dosed CD1 mouse assessed as host survival administered 1 and 4 hrs after infection measured on day 4; format: functional; method in brief: as §2
[19] = system: Klebsiella pneumoniae; assay: Antibacterial activity against Klebsiella pneumoniae infected in sc dosed CD1 mouse assessed as host survival administered 1 and 4 hrs after infection measured on day 4; format: functional; method in brief: as §2
[20] = system: Proteus mirabilis; assay: Antibacterial activity against Proteus mirabilis infected in sc dosed CD1 mouse assessed as host survival administered 1 and 4 hrs after infection measured on day 4; format: functional; method in brief: as §2
[21] = system: Salmonella; assay: Antibacterial activity against Salmonella schottmuelleri infected in sc dosed CD1 mouse assessed as host survival administered 1 and 4 hrs after infection measured on day 4; format: functional; method in brief: as §2
[22] = system: Neisseria gonorrhoeae; assay: Antibacterial activity against Neisseria gonorrhoeae after 17 hrs by serial two fold dilution method; format: functional, organism-based
[23] = system: Haemophilus influenzae; assay: Antibacterial activity against Haemophilus influenzae after 17 hrs by serial two fold dilution method; format: functional, organism-based
[24] = system: Bacteroides fragilis; assay: Antibacterial activity against Bacteroides fragilis after 17 hrs by serial two fold dilution method; format: functional, organism-based
[25] = system: Fusobacterium varium; assay: Antibacterial activity against Fusobacterium varium after 17 hrs by serial two fold dilution method; format: functional, organism-based

| SMILES | MIC [1] | MIC [2] | MIC [3] | MIC [4] | MIC [5] | MIC [6] | MIC [7] | MIC [8] | MIC [9] | MIC [10] | MIC [11] | MIC [12] | MIC [13] | MIC [14] | MIC [15] | also measured |
| --- | --- | --- | --- | --- | --- | --- | --- | --- | --- | --- | --- | --- | --- | --- | --- | --- |
| CC(=O)OCC1=C(C(=O)O)N2C(=O)[C@@H](NC(=O)Cn3cccc3)[C@H]2SC1 | 1.6 mg/L (≈ 4.22 µM) | 0.8 mg/L (≈ 2.11 µM) | 3.1 mg/L (≈ 8.17 µM) | > 100 mg/L | 0.4 mg/L (≈ 1.05 µM) | 0.4 mg/L (≈ 1.05 µM) | > 100 mg/L | > 100 mg/L | 6.2 mg/L (≈ 16.3 µM) | 6.2 mg/L (≈ 16.3 µM) | 12.5 mg/L (≈ 32.9 µM) | > 100 mg/L | 50 mg/L (≈ 132 µM) | > 100 mg/L | 3.1 mg/L (≈ 8.17 µM) | – |
| Cc1nnc(SCC2=C(C(=O)O)N3C(=O)[C@@H](NC(=O)Cn4ccc5ccccc54)[C@H]3SC2)s1 | 0.2 mg/L (≈ 0.399 µM) | 0.1 mg/L (≈ 0.199 µM) | 0.4 mg/L (≈ 0.797 µM) | > 100 mg/L | ≤ 0.025 mg/L | 0.05 mg/L (≈ 0.0997 µM) | 100 mg/L (≈ 199 µM) | 100 mg/L (≈ 199 µM) | 50 mg/L (≈ 99.7 µM) | 50 mg/L (≈ 99.7 µM) | 50 mg/L (≈ 99.7 µM) | > 100 mg/L | 25 mg/L (≈ 49.8 µM) | > 100 mg/L | 25 mg/L (≈ 49.8 µM) | – |
| Cn1nnnc1SCC1=C(C(=O)O)N2C(=O)[C@@H](NC(=O)Cn3cccc3)[C@H]2SC1 | 0.8 mg/L (≈ 1.84 µM) | 0.4 mg/L (≈ 0.919 µM) | 1.6 mg/L (≈ 3.67 µM) | > 100 mg/L | 0.1 mg/L (≈ 0.23 µM) | 0.1 mg/L (≈ 0.23 µM) | 25 mg/L (≈ 57.4 µM) | 6.2 mg/L (≈ 14.2 µM) | 0.8 mg/L (≈ 1.84 µM) | 1.6 mg/L (≈ 3.67 µM) | 6.2 mg/L (≈ 14.2 µM) | > 100 mg/L | 6.2 mg/L (≈ 14.2 µM) | > 100 mg/L | 0.4 mg/L (≈ 0.919 µM) | ED50 [16]: 72 mg/kg; ED50 [17]: 2.3 mg/kg; ED50 [18]: 2.5 mg/kg; ED50 [19]: 67 mg/kg; ED50 [20]: 100 mg/kg; ED50 [21]: 2.5 mg/kg; Activity [22]: inactive; Activity [23]: inactive; Activity [24]: inactive; Activity [25]: inactive |
| Cn1nnnc1SCC1=C(C(=O)O)N2C(=O)[C@@H](NC(=O)Cn3cccc3C=O)[C@H]2SC1 | 1.6 mg/L (≈ 3.45 µM) | 0.8 mg/L (≈ 1.73 µM) | 3.1 mg/L (≈ 6.69 µM) | > 100 mg/L | – | 0.2 mg/L (≈ 0.431 µM) | 100 mg/L (≈ 216 µM) | > 100 mg/L | 12.5 mg/L (≈ 27 µM) | 12.5 mg/L (≈ 27 µM) | 50 mg/L (≈ 108 µM) | > 100 mg/L | 50 mg/L (≈ 108 µM) | > 100 mg/L | 6.2 mg/L (≈ 13.4 µM) | – |
| Cc1nnc(SCC2=C(C(=O)O)N3C(=O)[C@@H](NC(=O)Cn4cccc4)[C@H]3SC2)s1 | 0.8 mg/L (≈ 1.77 µM) | 0.2 mg/L (≈ 0.443 µM) | 0.8 mg/L (≈ 1.77 µM) | > 100 mg/L | 0.1 mg/L (≈ 0.221 µM) | 0.1 mg/L (≈ 0.221 µM) | 100 mg/L (≈ 221 µM) | 100 mg/L (≈ 221 µM) | 12.5 mg/L (≈ 27.7 µM) | 6.2 mg/L (≈ 13.7 µM) | 25 mg/L (≈ 55.4 µM) | > 100 mg/L | 25 mg/L (≈ 55.4 µM) | > 100 mg/L | 6.2 mg/L (≈ 13.7 µM) | – |
| CC(=O)OCC1=C(C(=O)O)N2C(=O)[C@@H](NC(=O)Cn3cccc3C=O)[C@H]2SC1 | 1.6 mg/L (≈ 3.93 µM) | 0.8 mg/L (≈ 1.96 µM) | 3.1 mg/L (≈ 7.61 µM) | > 100 mg/L | – | 0.4 mg/L (≈ 0.982 µM) | > 100 mg/L | > 100 mg/L | 100 mg/L (≈ 245 µM) | 50 mg/L (≈ 123 µM) | 100 mg/L (≈ 245 µM) | > 100 mg/L | > 100 mg/L | > 100 mg/L | 50 mg/L (≈ 123 µM) | – |
